Reference: ChEMBL document CHEMBL1135734, “Side-chain lactam-bridge conformational constraints differentiate the activities of salmon and human calcitonins and reveal a new design concept for potent calcitonin analogues” (J Med Chem, 2002)

Experiments:
[1] = target: T1, Calcitonin receptor (Homo sapiens) (UniProt P30988)
T1 sequence (whole entry): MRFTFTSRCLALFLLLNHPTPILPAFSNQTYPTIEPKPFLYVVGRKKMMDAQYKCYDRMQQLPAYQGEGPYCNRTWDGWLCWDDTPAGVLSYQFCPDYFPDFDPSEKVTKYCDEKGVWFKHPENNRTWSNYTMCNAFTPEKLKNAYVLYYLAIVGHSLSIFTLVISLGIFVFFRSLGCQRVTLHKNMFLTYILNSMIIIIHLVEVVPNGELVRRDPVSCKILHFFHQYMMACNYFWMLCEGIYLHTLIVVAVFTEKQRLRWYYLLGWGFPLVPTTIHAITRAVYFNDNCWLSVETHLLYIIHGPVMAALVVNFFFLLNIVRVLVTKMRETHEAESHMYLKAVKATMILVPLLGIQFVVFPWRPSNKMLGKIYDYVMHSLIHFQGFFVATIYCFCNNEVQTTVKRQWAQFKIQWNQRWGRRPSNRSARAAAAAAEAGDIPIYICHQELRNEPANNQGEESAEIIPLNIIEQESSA

[2] = target: T2, Calcitonin receptor (Rattus norvegicus) (UniProt P32214); assay: Affinity for calcitonin receptor of rat brain relative to [125I]-salmon calcitonin
T2 sequence (whole entry): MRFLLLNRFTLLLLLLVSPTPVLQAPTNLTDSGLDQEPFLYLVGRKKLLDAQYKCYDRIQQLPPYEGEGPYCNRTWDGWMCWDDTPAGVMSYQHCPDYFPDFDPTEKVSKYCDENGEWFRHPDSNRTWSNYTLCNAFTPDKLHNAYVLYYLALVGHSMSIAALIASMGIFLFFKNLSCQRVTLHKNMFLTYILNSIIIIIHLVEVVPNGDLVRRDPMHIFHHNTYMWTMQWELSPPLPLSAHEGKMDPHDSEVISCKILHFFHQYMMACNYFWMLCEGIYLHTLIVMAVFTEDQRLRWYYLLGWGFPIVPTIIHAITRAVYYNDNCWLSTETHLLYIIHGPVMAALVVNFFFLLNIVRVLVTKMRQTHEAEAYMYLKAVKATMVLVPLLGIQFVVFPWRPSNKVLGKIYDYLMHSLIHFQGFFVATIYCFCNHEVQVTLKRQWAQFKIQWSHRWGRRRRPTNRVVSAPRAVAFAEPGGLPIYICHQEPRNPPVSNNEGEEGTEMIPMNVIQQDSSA
Outline: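 Male Sprague–Dawley rat (250–350 g) brain membranes (~0.63 mg protein/tube) were shaken on ice for 30 min with 10 pM final [125I-Tyr22]sCT and competitor in 50 mM Tris-HCl pH 7.4 with 34 μM bacitracin. Tubes were centrifuged and the pellets washed, SDS-solubilized and scintillation counted. Nonspecific binding was taken with 1 μM sCT. IC50 came from probit analysis, and relative affinity set sCT = 100%.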

| Compound | ED50 [1] [nM] | Relative affinity [2] |
| --- | --- | --- |
| CC[C@H](C)[C@H](NC(=O)[C@H](C)NC(=O)[C@@H](NC(=O)[C@H](CCC(N)=O)NC(=O)[C@H]1CCCN1C(=O)[C@H](Cc1ccccc1)NC(=O)[C@@H](N[C@@H](Cc1c[nH]cn1)C(=O)NC(CCCCN)C(=O)[C@@H]1CCCN1C(=O)[C@H](CC(N)=O)NC(=O)[C@H](Cc1ccccc1)NC(=O)[C@H](CC(=O)O)NC(=O)[C@H](CCC(N)=O)NC(=O)[C@@H](NC(=O)[C@H](Cc1ccc(O)cc1)NC(=O)[C@@H](NC(=O)CNC(=O)[C@H](CC(C)C)NC(=O)[C@H](CCSC)NC(=O)[C@H](CS)NC(=O)[C@@H](NC(=O)[C@H](CO)NC(=O)[C@H](CC(C)C)NC(=O)[C@H](CC(N)=O)NC(=O)CNC(=O)[C@@H](N)CS)[C@@H](C)O)[C@@H](C)O)[C@@H](C)O)[C@@H](C)O)[C@@H](C)O)C(=O)NCC(=O)N[C@H](C(=O)NCC(=O)N[C@@H](C)C(=O)N1CCC[C@@H]1C(N)=O)C(C)C (some centres not stated) | 104 | < 0.0075 |
| CC(C)C[C@H](NC(=O)[C@H](CCCCN)NC(=O)CNC(=O)[C@H](CC(C)C)NC(=O)[C@@H](NC(=O)[C@H](CS)NC(=O)[C@@H](NC(=O)[C@H](CO)NC(=O)[C@H](CC(C)C)NC(=O)[C@H](CC(N)=O)NC(=O)[C@H](CO)NC(=O)[C@@H](N)CS)[C@@H](C)O)C(C)C)C(=O)N[C@@H](CO)C(=O)N[C@@H](CCC(N)=O)C(=O)N[C@@H](CCC(=O)O)C(=O)N[C@@H](CC(C)C)C(=O)N[C@@H](Cc1c[nH]cn1)C(=O)N[C@@H](CCCCN)C(=O)N[C@@H](CC(C)C)C(=O)N[C@@H](CCC(N)=O)C(=O)N[C@H](C(=O)N[C@@H](Cc1ccc(O)cc1)C(=O)N1CCC[C@@H]1C(=O)N[C@@H](CCCN=C(N)N)C(=O)N[C@H](C(=O)N[C@@H](CC(N)=O)C(=O)N[C@H](C(=O)NCC(=O)N[C@@H](CO)C(=O)NCC(=O)N[C@H](C(=O)N1CCC[C@@H]1C(N)=O)[C@@H](C)O)[C@@H](C)O)[C@@H](C)O)[C@@H](C)O | 0.115 | 100 |
| CC(C)C[C@H](NC(=O)[C@H](CCCCN)NC(=O)CNC(=O)[C@H](CC(C)C)NC(=O)[C@@H](NC(=O)[C@H](CS)NC(=O)[C@@H](NC(=O)[C@H](CO)NC(=O)[C@H](CC(C)C)NC(=O)[C@H](CC(N)=O)NC(=O)[C@H](CO)NC(=O)[C@@H](N)CS)[C@@H](C)O)C(C)C)C(=O)N[C@@H](CO)C(=O)N[C@@H](CCC(N)=O)C(=O)N[C@@H](CCC(=O)O)C(=O)N[C@@H](CC(C)C)C(=O)N[C@H]1CC(=O)NCCC[C@@H](C(=O)N[C@@H](Cc2ccc(O)cc2)C(=O)N2CCC[C@@H]2C(=O)N[C@@H](CCCN=C(N)N)C(=O)N[C@H](C(=O)N[C@@H](CC(N)=O)C(=O)N[C@H](C(=O)NCC(=O)N[C@@H](CO)C(=O)NCC(=O)N[C@H](C(=O)N2CCC[C@@H]2C(N)=O)[C@@H](C)O)[C@@H](C)O)[C@@H](C)O)NC(=O)[C@H](CCC(N)=O)NC(=O)[C@H](CC(C)C)NC(=O)[C@H](CCCCN)NC1=O | 0.091 | 120 |

Continued, values first:

| ED50 [1] [nM] | Relative affinity [2] | Compound |
| --- | --- | --- |
| 0.6 | 0.015 | CC[C@H](C)[C@H](NC(=O)[C@H](C)NC(=O)[C@@H](NC(=O)[C@H](CCC(N)=O)NC(=O)[C@H]1CCCN1C(=O)[C@H](Cc1ccccc1)NC(=O)[C@@H](NC(Cc1c[nH]cn1)C(=O)N[C@@H](Cc1ccccc1)C(=O)[C@H](CCCCN)NC(=O)[C@H](CC(N)=O)NC(=O)[C@H](Cc1ccccc1)NC(=O)[C@H](CC(=O)O)NC(=O)[C@H](CCC(N)=O)NC(=O)[C@@H](NC(=O)[C@H](Cc1ccc(O)cc1)NC(=O)[C@@H](NC(=O)CNC(=O)[C@H](CC(C)C)NC(=O)[C@H](CCSC)NC(=O)[C@H](CS)NC(=O)[C@@H](NC(=O)[C@H](CO)NC(=O)[C@H](CC(C)C)NC(=O)[C@H](CC(N)=O)NC(=O)CNC(=O)[C@@H](N)CS)[C@@H](C)O)[C@@H](C)O)[C@@H](C)O)[C@@H](C)O)[C@@H](C)O)C(=O)NCC(=O)N[C@H](C(=O)NCC(=O)N[C@@H](C)C(=O)N1CCC[C@@H]1C(N)=O)C(C)C (some centres not stated) |
| 0.075 | 210 | CC(C)C[C@H](NC(=O)[C@H](CCCCN)NC(=O)CNC(=O)[C@H](CC(C)C)NC(=O)[C@@H](NC(=O)[C@H](CS)NC(=O)[C@@H](NC(=O)[C@H](CO)NC(=O)[C@H](CC(C)C)NC(=O)[C@H](CC(N)=O)NC(=O)[C@H](CO)NC(=O)[C@@H](N)CS)[C@@H](C)O)C(C)C)C(=O)N[C@@H](CO)C(=O)N[C@@H](CCC(N)=O)C(=O)N[C@@H](CCC(=O)O)C(=O)N[C@@H](CC(C)C)C(=O)N[C@H]1CC(=O)NCCCC[C@@H](C(=O)N[C@@H](Cc2ccc(O)cc2)C(=O)N2CCC[C@@H]2C(=O)N[C@@H](CCCN=C(N)N)C(=O)N[C@H](C(=O)N[C@@H](CC(N)=O)C(=O)N[C@H](C(=O)NCC(=O)N[C@@H](CO)C(=O)NCC(=O)N[C@H](C(=O)N2CCC[C@@H]2C(N)=O)[C@@H](C)O)[C@@H](C)O)[C@@H](C)O)NC(=O)[C@H](Cc2cn(N)cn2)NC(=O)[C@H](CC(C)C)NC(=O)[C@H](CCCCN)NC1=O |
| 99 | 0.02 | CC[C@H](C)[C@H](NC(=O)[C@H](C)NC(=O)[C@@H](NC(=O)[C@H](CCC(N)=O)NC(=O)[C@@H]1CCCN1C(=O)[C@H](Cc1ccccc1)NC(=O)[C@@H](N[C@@H](Cc1c[nH]cn1)C(=O)N[C@@H](Cc1ccccc1)C(=O)[C@@H]1CCCN1C(=O)[C@H](CC(N)=O)NC(=O)[C@H](Cc1ccccc1)NC(=O)[C@H](CC(=O)O)NC(=O)[C@H](CCC(N)=O)NC(=O)[C@@H](NC(=O)[C@H](Cc1ccc(O)cc1)NC(=O)[C@@H](NC(=O)CNC(=O)[C@H](CC(C)C)NC(=O)[C@H](CCSC)NC(=O)[C@H](CS)NC(=O)[C@@H](NC(=O)[C@H](CO)NC(=O)[C@H](CC(C)C)NC(=O)[C@H](CC(N)=O)NC(=O)CNC(=O)[C@@H](N)CS)[C@@H](C)O)[C@@H](C)O)[C@@H](C)O)[C@@H](C)O)[C@H](C)O)C(=O)NCC(=O)N[C@H](C(=O)NCC(=O)N[C@@H](C)C(=O)N1CCC[C@H]1C(N)=O)C(C)C |
